Measurements taken from ChEMBL document CHEMBL1133058, “(+)-4-phosphonophenylglycine (PPG) a new group III selective metabotropic glutamate receptor agonist” (Bioorg Med Chem Lett, 2000).
The source made the active and inactive calls. The calls are words filed in the database; no cut-off is given here.

Key:
[1] = biological target: T1, Metabotropic glutamate receptor 4 (Rattus norvegicus, UniProt P31423); experiment: Effective concentration against rat Metabotropic glutamate receptor 4
[2] = biological target: Glutamate receptor ionotropic, NMDA 1 (Homo sapiens, UniProt Q05586); experiment: Dissociation constant against N-methyl-D-aspartate glutamate receptor using [3H]CPP binding was determined
[3] = biological target: T2, Metabotropic glutamate receptor 4 (Homo sapiens, UniProt Q14833); experiment: Inhibition of forskolin stimulated cAMP accumulation in CHO cells expressing hmGluR4a at a concentration of 2000 uM; Inactive
T2 sequence (Q14833 whole entry): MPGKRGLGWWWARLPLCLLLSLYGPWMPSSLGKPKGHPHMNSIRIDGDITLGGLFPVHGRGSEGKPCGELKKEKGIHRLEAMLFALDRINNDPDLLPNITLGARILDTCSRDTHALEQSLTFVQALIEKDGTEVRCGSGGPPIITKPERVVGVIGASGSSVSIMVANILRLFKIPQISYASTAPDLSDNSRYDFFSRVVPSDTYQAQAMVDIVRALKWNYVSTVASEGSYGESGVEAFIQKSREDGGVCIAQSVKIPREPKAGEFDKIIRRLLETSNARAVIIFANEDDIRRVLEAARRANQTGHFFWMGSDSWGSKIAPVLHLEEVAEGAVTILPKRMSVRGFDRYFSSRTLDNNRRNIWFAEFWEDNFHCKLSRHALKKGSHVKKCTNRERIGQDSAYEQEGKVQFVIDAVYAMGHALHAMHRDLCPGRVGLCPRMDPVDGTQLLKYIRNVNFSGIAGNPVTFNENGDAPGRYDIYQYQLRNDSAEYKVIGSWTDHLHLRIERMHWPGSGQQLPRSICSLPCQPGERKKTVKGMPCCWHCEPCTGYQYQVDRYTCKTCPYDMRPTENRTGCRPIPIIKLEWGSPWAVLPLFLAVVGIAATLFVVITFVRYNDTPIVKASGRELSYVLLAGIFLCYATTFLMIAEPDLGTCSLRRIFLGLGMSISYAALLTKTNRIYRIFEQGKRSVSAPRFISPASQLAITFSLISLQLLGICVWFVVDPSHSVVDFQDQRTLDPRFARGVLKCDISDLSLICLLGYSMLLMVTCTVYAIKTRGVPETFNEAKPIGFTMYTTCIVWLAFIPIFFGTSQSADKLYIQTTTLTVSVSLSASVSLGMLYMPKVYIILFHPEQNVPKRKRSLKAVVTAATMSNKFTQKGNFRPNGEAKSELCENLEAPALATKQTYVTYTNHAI

[4] = biological target: T3, Metabotropic glutamate receptor 7 (Homo sapiens, UniProt Q14831); experiment: Inhibition of forskolin stimulated cAMP accumulation in CHO cells expressing hmGluR7b at a concentration of 500 uM; Inactive
T3 sequence (Q14831 whole entry): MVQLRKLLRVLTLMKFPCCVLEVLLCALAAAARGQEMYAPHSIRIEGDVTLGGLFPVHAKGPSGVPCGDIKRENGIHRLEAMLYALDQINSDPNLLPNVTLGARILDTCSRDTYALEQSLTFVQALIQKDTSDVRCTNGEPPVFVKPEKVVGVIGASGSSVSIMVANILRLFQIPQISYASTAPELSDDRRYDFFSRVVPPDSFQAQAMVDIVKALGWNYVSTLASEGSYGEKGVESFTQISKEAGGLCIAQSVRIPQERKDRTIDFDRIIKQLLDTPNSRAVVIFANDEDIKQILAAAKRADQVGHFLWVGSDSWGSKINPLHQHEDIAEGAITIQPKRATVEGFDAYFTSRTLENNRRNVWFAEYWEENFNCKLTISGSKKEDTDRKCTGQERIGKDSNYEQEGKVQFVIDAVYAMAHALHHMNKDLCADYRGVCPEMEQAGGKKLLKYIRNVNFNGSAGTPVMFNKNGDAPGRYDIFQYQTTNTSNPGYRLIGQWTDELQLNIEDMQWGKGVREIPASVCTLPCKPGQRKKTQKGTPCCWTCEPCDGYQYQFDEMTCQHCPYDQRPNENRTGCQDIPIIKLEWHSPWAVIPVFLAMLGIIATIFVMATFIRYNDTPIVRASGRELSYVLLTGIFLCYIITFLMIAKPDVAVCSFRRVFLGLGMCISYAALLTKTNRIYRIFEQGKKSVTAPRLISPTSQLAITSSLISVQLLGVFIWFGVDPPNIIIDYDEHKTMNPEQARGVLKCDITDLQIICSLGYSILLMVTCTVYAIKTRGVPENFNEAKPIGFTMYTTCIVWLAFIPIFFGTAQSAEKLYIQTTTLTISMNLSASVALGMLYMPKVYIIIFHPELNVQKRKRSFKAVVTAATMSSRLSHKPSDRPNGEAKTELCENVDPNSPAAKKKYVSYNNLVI

[5] = biological target: T1, Metabotropic glutamate receptor 4; experiment: Effective concentration against Metabotropic glutamate receptor 4
[6] = biological target: T2, Metabotropic glutamate receptor 4; experiment: Compound was evaluated for the inhibition of forskolin stimulated cAMP accumulation in CHO cells expressing hmGluR4a; type: functional, cell-based
In short: (§1)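 Human mGluR4a or mGluR7b stably expressed in CHO cells; both enantiomers tested in the same functional assay, with cAMP measured by radioimmunoassay and EC50 values reported.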

[7] = biological target: T3, Metabotropic glutamate receptor 7; experiment: Compound was evaluated for the inhibition of forskolin stimulated cAMP accumulation in CHO cells expressing hmGluR7b; type: functional, cell-based; in short: as §1
[8] = biological target: Metabotropic glutamate receptor 3 (Homo sapiens) (UniProt Q14832); experiment: Activity against Metabotropic glutamate receptor 3; Not active
Sequence of Metabotropic glutamate receptor 3 (Homo sapiens) (Q14832 23-879 limits assumed): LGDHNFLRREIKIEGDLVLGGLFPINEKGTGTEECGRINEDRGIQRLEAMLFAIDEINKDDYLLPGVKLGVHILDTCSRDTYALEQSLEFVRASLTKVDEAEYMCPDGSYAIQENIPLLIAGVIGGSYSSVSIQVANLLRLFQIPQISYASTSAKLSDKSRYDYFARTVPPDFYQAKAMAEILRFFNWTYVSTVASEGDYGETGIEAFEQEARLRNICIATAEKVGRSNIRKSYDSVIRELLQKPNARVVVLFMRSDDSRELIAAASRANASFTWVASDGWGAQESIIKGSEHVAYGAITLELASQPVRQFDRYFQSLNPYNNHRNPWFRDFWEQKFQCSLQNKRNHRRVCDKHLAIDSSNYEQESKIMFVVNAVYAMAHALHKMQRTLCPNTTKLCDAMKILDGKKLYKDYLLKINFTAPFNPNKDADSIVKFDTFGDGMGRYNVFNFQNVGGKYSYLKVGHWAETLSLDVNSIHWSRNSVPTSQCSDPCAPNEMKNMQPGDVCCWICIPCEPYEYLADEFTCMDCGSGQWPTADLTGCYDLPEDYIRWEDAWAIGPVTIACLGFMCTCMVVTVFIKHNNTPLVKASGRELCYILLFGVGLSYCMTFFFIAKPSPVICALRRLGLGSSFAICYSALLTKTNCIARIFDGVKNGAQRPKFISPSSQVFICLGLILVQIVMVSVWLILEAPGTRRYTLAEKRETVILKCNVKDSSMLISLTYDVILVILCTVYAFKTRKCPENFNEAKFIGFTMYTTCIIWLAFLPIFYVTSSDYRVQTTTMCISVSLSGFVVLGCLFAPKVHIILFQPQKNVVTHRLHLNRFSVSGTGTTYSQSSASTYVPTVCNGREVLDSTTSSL

[9] = biological target: Metabotropic glutamate receptor 1 (Homo sapiens) (UniProt Q13255); experiment: Activity against human Metabotropic glutamate receptor 1 up to a concentration of 300 uM; Not active
[10] = biological target: Glutamate NMDA receptor; GRIN1/GRIN2B (Homo sapiens) (UniProt Q05586+Q13224); experiment: Activity against cloned ionotropic N-methyl-D-aspartate glutamate receptor 1/2B; Not active; type: protein-complex assay
[11] = biological target: Metabotropic glutamate receptor 5 (Homo sapiens) (UniProt P41594); experiment: Activity against human Metabotropic glutamate receptor 5 up to a concentration of 300 uM; Not active
Sequence of Metabotropic glutamate receptor 5 (Homo sapiens) (P41594 21-1212 limits assumed): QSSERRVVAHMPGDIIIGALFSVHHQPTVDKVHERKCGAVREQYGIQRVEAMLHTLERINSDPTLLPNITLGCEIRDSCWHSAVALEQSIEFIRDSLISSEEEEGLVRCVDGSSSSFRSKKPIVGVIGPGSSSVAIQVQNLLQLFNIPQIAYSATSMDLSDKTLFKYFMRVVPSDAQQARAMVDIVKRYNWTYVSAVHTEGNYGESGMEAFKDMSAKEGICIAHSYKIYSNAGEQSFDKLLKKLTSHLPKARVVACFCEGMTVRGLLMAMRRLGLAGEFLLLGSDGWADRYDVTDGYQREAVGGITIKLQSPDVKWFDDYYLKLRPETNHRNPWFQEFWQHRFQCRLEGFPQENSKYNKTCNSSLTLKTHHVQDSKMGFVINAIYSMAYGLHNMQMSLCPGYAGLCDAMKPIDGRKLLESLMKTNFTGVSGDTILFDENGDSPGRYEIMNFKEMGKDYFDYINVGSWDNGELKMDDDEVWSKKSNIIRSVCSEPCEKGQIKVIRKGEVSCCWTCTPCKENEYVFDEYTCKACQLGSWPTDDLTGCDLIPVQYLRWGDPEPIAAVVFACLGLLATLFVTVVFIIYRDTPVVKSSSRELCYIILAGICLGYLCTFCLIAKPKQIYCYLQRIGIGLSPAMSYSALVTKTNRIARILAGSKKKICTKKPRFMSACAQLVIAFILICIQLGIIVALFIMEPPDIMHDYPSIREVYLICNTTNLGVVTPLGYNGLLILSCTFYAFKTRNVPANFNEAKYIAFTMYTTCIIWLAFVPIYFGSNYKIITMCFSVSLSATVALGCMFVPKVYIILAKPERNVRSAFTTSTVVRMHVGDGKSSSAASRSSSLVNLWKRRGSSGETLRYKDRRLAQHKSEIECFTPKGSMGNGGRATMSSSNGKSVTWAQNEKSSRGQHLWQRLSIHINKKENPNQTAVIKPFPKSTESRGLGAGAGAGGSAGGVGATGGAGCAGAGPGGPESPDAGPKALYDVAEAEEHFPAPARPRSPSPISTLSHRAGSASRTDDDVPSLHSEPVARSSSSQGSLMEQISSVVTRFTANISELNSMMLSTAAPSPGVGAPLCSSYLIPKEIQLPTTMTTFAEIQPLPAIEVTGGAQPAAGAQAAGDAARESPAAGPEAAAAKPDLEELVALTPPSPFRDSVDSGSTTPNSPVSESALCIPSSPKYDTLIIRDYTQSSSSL

[12] = biological target: Glutamate NMDA receptor; GRIN1/GRIN2A (Homo sapiens) (UniProt Q05586+Q12879); experiment: Activity against cloned ionotropic N-methyl-D-aspartate glutamate receptor 1/2A; Not active; type: protein-complex assay
[13] = biological target: Metabotropic glutamate receptor 6 (Homo sapiens) (UniProt O15303); experiment: Activity against Metabotropic glutamate receptor 6; Not active
[14] = biological target: Metabotropic glutamate receptor 2 (Homo sapiens) (UniProt Q14416); experiment: Activity against human Metabotropic glutamate receptor 2 up to a concentration of 300 uM; Not active
[15] = biological target: Glutamate [NMDA] receptor (Homo sapiens) (UniProt Q05586+Q12879+Q13224+O15399+O60391+Q14957+Q8TCU5); experiment: Binding affinity (100 uM) against N-methyl-D-aspartate glutamate receptor using [3H]CPP binding was determined; No activity; type: protein-complex assay
[16] = biological target: Metabotropic glutamate receptor 3 (Homo sapiens) (UniProt Q14832); experiment: Activity against human Metabotropic glutamate receptor 3 up to a concentration of 300 uM; Not active

T1 sequence (P31423 whole entry): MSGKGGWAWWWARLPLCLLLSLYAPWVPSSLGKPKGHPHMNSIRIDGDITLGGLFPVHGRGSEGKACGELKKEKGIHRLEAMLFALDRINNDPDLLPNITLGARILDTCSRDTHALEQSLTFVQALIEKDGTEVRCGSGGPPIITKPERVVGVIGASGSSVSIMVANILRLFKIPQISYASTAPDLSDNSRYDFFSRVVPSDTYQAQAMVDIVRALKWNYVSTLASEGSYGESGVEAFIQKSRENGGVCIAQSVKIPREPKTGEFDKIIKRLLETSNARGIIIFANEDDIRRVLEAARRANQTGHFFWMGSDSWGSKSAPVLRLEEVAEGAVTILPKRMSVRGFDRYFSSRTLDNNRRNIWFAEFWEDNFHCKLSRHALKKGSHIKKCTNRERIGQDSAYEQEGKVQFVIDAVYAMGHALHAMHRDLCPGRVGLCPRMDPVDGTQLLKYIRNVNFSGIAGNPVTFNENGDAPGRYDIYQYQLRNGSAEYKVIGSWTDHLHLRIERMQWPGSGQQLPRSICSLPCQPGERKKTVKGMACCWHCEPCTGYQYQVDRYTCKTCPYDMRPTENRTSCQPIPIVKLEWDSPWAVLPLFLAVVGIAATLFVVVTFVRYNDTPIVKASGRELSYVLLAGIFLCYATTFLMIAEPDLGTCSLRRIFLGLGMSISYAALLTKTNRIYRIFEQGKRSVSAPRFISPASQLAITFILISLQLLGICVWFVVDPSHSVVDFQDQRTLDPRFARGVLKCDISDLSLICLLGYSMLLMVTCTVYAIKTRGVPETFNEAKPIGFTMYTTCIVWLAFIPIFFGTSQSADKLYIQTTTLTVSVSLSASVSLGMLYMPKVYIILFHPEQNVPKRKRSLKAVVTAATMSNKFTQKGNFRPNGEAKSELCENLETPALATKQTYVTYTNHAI

NC1(C(=O)O)CC(=CP(=O)(O)O)C1 (stereo not drawn)
EC50 [1]: 4.5 µM

NC(C(=O)O)c1ccc(CP(=O)(O)O)cc1 (stereo not drawn)
Kd [2]: 3 µM

NC(C(=O)O)c1ccc(P(=O)(O)O)cc1 (stereo not drawn)
EC50 [3]: Not Active | EC50 [4]: Not Active

NC1(C(=O)O)CC1CP(=O)(O)O (stereo not drawn)
EC50 [5]: 0.5 µM

NC(C(=O)O)c1ccc(P(=O)(O)O)cc1 (single isomer, unassigned; (+))
EC50 [6]: 3.2 µM | EC50 [7]: 48 µM

NC(C(=O)O)c1ccc(P(=O)(O)O)cc1 (stereo in doubt) [listing 1 of 2 here]
EC50 [6]: 5.2 µM | EC50 [7]: 185 µM

NC(C(=O)O)c1ccc(P(=O)(O)O)cc1 (stereo in doubt) [listing 2 of 2 here]
Activity [8]: inactive | Activity [9]: inactive | Activity [10]: inactive | Activity [11]: inactive | Activity [12]: inactive | Activity [13]: inactive | Activity [14]: inactive | Activity [15]: inactive | Activity [16]: inactive
